Screening data as filed in PubChem BioAssay.
Rows were chosen to be rich in hits. Some 3.8% of all compounds tested hit in one or more screens of this group.
MrgX1 PAM – allosterically activates human MrgX1 receptor signaling; Q96LB2; MrgX1-HEK293, Fluo-4 calcium flux, FDSS; stronger effect = higher value; B-score at 10 µM; actives 0.63% (n = 310,000);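 active = plate-corrected calcium response at least 3 library SD above typical, normal starting fluorescence, not activating the receptor alone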;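 also: compound read alongside a low EC10 to EC30 dose of BAM8-22 agonist; peak minus trough fluorescence over baseline measured at the second addition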
Target sequence (Q96LB2 whole entry, looked up): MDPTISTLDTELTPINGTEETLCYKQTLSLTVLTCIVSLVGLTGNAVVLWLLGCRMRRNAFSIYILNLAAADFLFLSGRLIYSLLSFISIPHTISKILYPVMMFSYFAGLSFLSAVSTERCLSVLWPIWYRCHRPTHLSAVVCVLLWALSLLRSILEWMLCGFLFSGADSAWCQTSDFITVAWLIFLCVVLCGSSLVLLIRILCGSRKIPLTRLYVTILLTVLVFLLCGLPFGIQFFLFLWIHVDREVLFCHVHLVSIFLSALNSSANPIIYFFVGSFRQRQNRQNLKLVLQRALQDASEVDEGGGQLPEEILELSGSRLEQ
Lipid droplet – modulators of hepatic lipid droplet formation | inhibition, % at 6.5 µM | AID 1656 | AML12 mouse hepatocytes, oleate lipid droplets, BODIPY imaging | actives 0.4% (n = 240,000);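 active = lipid droplet intensity inhibited by at least 50%, with more than 500 cells counted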
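Material – mouse AML12 hepatocyte cell line, fixed after treatment · Compound dosing – one dose, 6.5 µM compound · Times – compound with oleate, overnight · Measured by – Image-based BODIPY and DAPI two-channel analysis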
RGS4 act – potentiators or activators of RGS4 | HEK293 M3R/inducible RGS4, carbachol calcium flux Fluo4; stronger effect = lower value | B-score at 10 µM | actives 0.92% (n = 310,000) | AID 463111;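 active = B-score of the integrated calcium signal more than 4 SD below the library mean, with starting fluorescence not abnormally high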;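 also: negative B-score means reduced calcium response which marks RGS4 activation or potentiation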
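Also added: carbachol at ECmax as muscarinic agonist stimulus; Assay system: HEK293 cells with stable M3R and inducible RGS4; Timing: overnight RGS4 induction, 30 min dye load 37 °C, 20 min compound RT; Measured by: Fluo4-AM (2 µM) calcium-flux fluorescence, kinetic read.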
MrgX1 ag – human MrgX1 receptor agonism, primary screen; MrgX1-HEK293 cells, Fluo-4 calcium fluorescence, agonist mode; stronger effect = higher value; B-score at 10 µM; actives 0.44% (n = 310,000); AID 588627;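 active = calcium response B-score plate-corrected fluorescence ratio at least 3 library SD, with starting fluorescence B-score inside 5 SD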
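Test system: Stable human MrgX1 HEK293 cell line | Schedule: Overnight plating before 1 h dye loading | Read-out basis: Baseline-normalised fluorescence change ratio, B-scored | Detection: Kinetic calcium dye fluorescence, Fluo-4 NW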
RGS4 inh – inhibitors of human RGS4; P49798; HEK293 M3R/RGS4 inducible, Fluo-4 calcium flux; stronger effect = higher value; triggered by carbachol at its EC20; B-score at 10 µM; actives 0.45% (n = 310,000);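 active = B-score, a plate-corrected calcium signal, over three deviations above library mean, with baseline fluorescence within five deviations of library mean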;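 also: RGS4 expression induced by doxycycline in cells with stable M3 receptor; B-score is computed from the integrated fluorescence ratio over baseline after carbachol; higher B-score means a larger calcium signal and so more RGS4 inhibition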
Target sequence (P49798 whole entry, looked up): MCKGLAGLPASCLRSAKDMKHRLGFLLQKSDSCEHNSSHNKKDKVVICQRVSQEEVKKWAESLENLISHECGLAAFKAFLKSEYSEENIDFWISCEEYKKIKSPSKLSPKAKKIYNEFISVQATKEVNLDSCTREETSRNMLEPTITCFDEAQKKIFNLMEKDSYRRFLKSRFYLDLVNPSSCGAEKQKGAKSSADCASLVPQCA
MrgX1 antag – human MrgX1 receptor antagonism, primary screen; Q96LB2; MRGX1-HEK293 calcium flux, Fluo-4, BAM8-22 antagonism; stronger effect = lower value; B-score at 10 µM; actives 1.3% (n = 310,000); AID 588676;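 active = calcium-response B-score plate-corrected more than 3 library SD below zero, starting fluorescence within 5 deviations, no agonist response on first addition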;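 also: peak minus trough fluorescence over baseline after final BAM8-22 challenge near maximal dose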
MrgX1 antag conf – human MrgX1 receptor antagonism, re-confirmation screen. shares compounds with MrgX1 antag. MrgX1-HEK293, BAM8-22 calcium flux, Fluo-4; stronger effect = lower value. remaining BAM8-22 calcium response % of control (stronger effect = lower value), % at 10 µM. actives 19% (n = 2,300). AID 602420;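 active = remaining agonist calcium response no higher than 100% minus 3 SD of agonist-only control wells, with starting fluorescence near control levels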;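 also: agonist BAM8-22 given at a near maximal EC90 to ECmax level; peak minus minimum fluorescence divided by baseline after agonist addition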
HEK293 Ca flux – MrgX1 antagonist counter-screen hit in parental HEK293 cells | fluorescence ratio F(max-min)/F0 at 10 µM | actives 2% (n = 4,000) | shares compounds with MrgX1 antag | Fluo-4 calcium fluorescence, FDSS;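 active = duplicate-averaged calcium fluorescence ratio at least three times the standard deviation of buffer wells, a nonspecific response in parental cells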
HEK293 Ca counter – activity in parental HEK293 cells without MrgX1; actives 0.4% (n = 4,000); fluorescence ratio F(max-min)/F0 at 10 µM; parental HEK293 calcium flux, Fluo-4 fluorescence ratio; stronger effect = higher value; shares compounds with MrgX1 antag; AID 624114;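 active = calcium fluorescence ratio, averaged over duplicates, at least 3 SD of the buffer-well ratio, meaning a nonspecific response in receptor-free cells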;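 also: untransfected parental HEK293 lacking MrgX1 used as counterscreen for MrgX1 allosteric activators; fluorescence change taken during the second addition on a kinetic imager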
HEK293 Ca cntr2 – counter-screen for MrgX1 activators: effect in parental HEK293 cells. fluorescence ratio F(max-min)/F0 at 10 µM. shares compounds with MrgX1 antag. actives 8.7% (n = 4,000). Fluo-4 calcium fluorescence (FDSS); stronger effect = higher value;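 active = calcium fluorescence ratio at least three times the spread of buffer wells, meaning a non-specific response in parental cells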
Large screens that a line does not name were inactive (follow-up assays come after a bar, where shown).

O=C(Cc1ccccc1)N/N=C/c1cc(Br)cc(Br)c1O	none
C=CCn1c(Cc2cccs2)nnc1SCC(=O)NC1CC1	MrgX1 antag -8.8 | MrgX1 antag conf inactive | HEK293 Ca flux inactive | HEK293 Ca counter inactive | HEK293 Ca cntr2 inactive
COc1ccc(OCC(=O)Nc2ccc3c(c2)nc(CCNC(C)=O)n3C)cc1	none
COc1ccc(C(=O)NCC(=O)OCC(=O)Nc2sccc2C#N)cc1OC	MrgX1 antag -4.6 | MrgX1 antag conf inactive | HEK293 Ca flux inactive | HEK293 Ca counter inactive | HEK293 Ca cntr2 inactive
Nc1nonc1-n1nnc(C(=O)N/N=C/c2ccc(OCc3ccccc3)cc2)c1CNc1ccccc1	none
CC(Sc1nnc(NCc2ccccc2)s1)C(=O)Nc1ccc2c(c1)C(=O)c1ccccc1C2=O (stereo not drawn)	none
CCCS(=O)(=O)c1c(S(=O)(=O)CCC)c2cnccn2c1C(=O)c1ccc(CC)cc1	none
COc1cccc(-c2nc(NCc3ccco3)c3ccccc3n2)c1O	none
Cc1[nH]c2ccc(C(=O)O)cc2c1C	MrgX1 antag -8.6 | MrgX1 antag conf inactive | HEK293 Ca flux inactive | HEK293 Ca counter inactive | HEK293 Ca cntr2 inactive
CCOc1ccccc1N1CCN(C(=O)c2cc(-c3cccnc3)nc3c(Cl)cccc23)CC1	MrgX1 antag -5.8 | MrgX1 antag conf inactive | HEK293 Ca flux 0.42 | HEK293 Ca counter inactive | HEK293 Ca cntr2 inactive
CC(=O)Nc1ccc(Oc2cncc(Cl)c2)nc1	none
COc1ccc(Br)cc1C(=O)Nc1cccc(-c2nnc(-c3ccco3)o2)c1	none (no result: Lipid droplet)
Cc1cccc(NC(=O)c2cc(-c3ccc(C)c(C)c3O)n[nH]2)c1	none
CC1Cc2ccccc2N1S(=O)(=O)c1cccc(C(=O)Nc2cccnc2)c1 (stereo not drawn)	MrgX1 antag -4.6 | MrgX1 antag conf inactive | HEK293 Ca flux inactive | HEK293 Ca counter inactive | HEK293 Ca cntr2 inactive
CC1(C(=O)NCCN2CCOCC2)C=CC2(CCCCC2)N1C(=O)c1ccccc1 (stereo not drawn)	MrgX1 antag -6.77 | MrgX1 antag conf 82.9% | HEK293 Ca flux inactive | HEK293 Ca counter inactive | HEK293 Ca cntr2 inactive
CCOC(=O)CC1C(=O)NCCN1S(=O)(=O)c1ccc(NC(C)=O)cc1 (stereo not drawn)	MrgX1 antag -6.5 | MrgX1 antag conf inactive | HEK293 Ca flux inactive | HEK293 Ca counter inactive | HEK293 Ca cntr2 inactive
CC1(C)CC2CC(C)(CN2CC(=O)C(C#N)c2ccccc2)C1 (stereo not drawn)	MrgX1 antag -8.7 (no result: Lipid droplet) | MrgX1 antag conf inactive | HEK293 Ca flux inactive | HEK293 Ca counter inactive | HEK293 Ca cntr2 inactive
Oc1cc(O)cc(-c2cc3ccc(O)cc3o2)c1	MrgX1 antag -5.97 (no result: Lipid droplet) | MrgX1 antag conf inactive | HEK293 Ca flux inactive | HEK293 Ca counter inactive | HEK293 Ca cntr2 inactive
O=[N+]([O-])c1ccc(Nc2nc(NCCO)nc(N3CCCC3)n2)cc1	none
COc1ccc(CCNC(=O)c2cc3c(=O)n4ccccc4nc3n(C3CCCCC3)c2=N)cc1OC	none
Cc1ccc(NC(=O)C2CCN(S(=O)(=O)c3ccc4c(c3)NC(=O)C(C)S4)CC2)cc1Cl (stereo not drawn)	MrgX1 antag -4.6 | MrgX1 antag conf 85.5% | HEK293 Ca flux inactive | HEK293 Ca counter inactive | HEK293 Ca cntr2 inactive
CN1CCN(C2CCCCCC2)CC1	MrgX1 antag -5.3 | MrgX1 antag conf inactive | HEK293 Ca flux inactive | HEK293 Ca counter inactive | HEK293 Ca cntr2 inactive
CC(C)(OC1OC(CO)C(O)C(O)C1O)[C@H]1Oc2ccc3ccc(=O)oc3c2[C@H]1O (stereo partly drawn)	none
CCOc1cc(CNCC2CCCO2)cc(Br)c1OCC(N)=O (stereo not drawn)	none (no result: Lipid droplet)
CCCOC(=O)c1ccc(NC(=O)CC(C)(C)C)cc1	MrgX1 antag -4.53 | MrgX1 antag conf inactive | HEK293 Ca flux inactive | HEK293 Ca counter inactive | HEK293 Ca cntr2 inactive
Cc1nc(Cl)c(C(=O)NC(C)(C)C)c(C)c1Cl	MrgX1 antag -9.4 | MrgX1 antag conf inactive | HEK293 Ca flux inactive | HEK293 Ca counter inactive | HEK293 Ca cntr2 inactive
CCCCCN1CC(=O)N2Cc3[nH]c4ccccc4c3C[C@H]2C1=O	MrgX1 antag -19 | MrgX1 antag conf inactive | HEK293 Ca flux inactive | HEK293 Ca counter inactive | HEK293 Ca cntr2 inactive
CC1CN(C(=O)c2ccc(COCC(F)(F)F)o2)CC(C)O1 (stereo not drawn)	none
Cc1onc(-c2c(F)cccc2Cl)c1C(=O)NC(=S)NCc1cccnc1	none
Cc1ccc(CNS(=O)(=O)c2ccc(-n3cnnn3)c(C)c2)cc1	none
Cc1ccc(NC(=O)c2ccc(NCc3ccco3)c([N+](=O)[O-])c2)cc1Cl	none
COc1ccc(OC)c(CNC(=O)CCC(=O)N2Cc3cccc(OC)c3Oc3ncccc32)c1	none
COC(=O)c1c(NC(=O)c2ccco2)sc(C)c1C	MrgX1 antag -7.7 | MrgX1 antag conf 81% | HEK293 Ca flux inactive | HEK293 Ca counter inactive | HEK293 Ca cntr2 inactive
COc1ccc(-c2cc(-c3ccc(Cl)cc3)c(C#N)c(SCC(=O)O)n2)cc1	MrgX1 antag -5.9 | MrgX1 antag conf inactive | HEK293 Ca flux inactive | HEK293 Ca counter inactive | HEK293 Ca cntr2 inactive
CCC(C)n1nnc2c(=O)oc3ccccc3c21 (stereo not drawn)	MrgX1 antag -6.47 (no result: Lipid droplet) | MrgX1 antag conf inactive | HEK293 Ca flux inactive | HEK293 Ca counter inactive | HEK293 Ca cntr2 inactive
CCOC(=O)N1CCN(C(=O)C2COc3ccccc3O2)CC1 (stereo not drawn)	MrgX1 antag -7.8 (no result: Lipid droplet) | MrgX1 antag conf inactive | HEK293 Ca flux inactive | HEK293 Ca counter inactive | HEK293 Ca cntr2 inactive
CCOC(=O)c1ccc(N2C(=O)C(O)=C(C(C)=O)C2c2ccc([N+](=O)[O-])cc2)cc1 (stereo not drawn)	none
CCCCn1c(N)c(N(CC(C)C)C(=O)CN(C)Cc2cccc(OC)c2)c(=O)[nH]c1=O	none
CCN(CC)S(=O)(=O)c1ccc(OC(C)C)nc1	MrgX1 antag -5.9 | MrgX1 antag conf inactive | HEK293 Ca flux inactive | HEK293 Ca counter inactive | HEK293 Ca cntr2 inactive
